From ChEMBL document CHEMBL4428100, “Versatile Picklocks To Access All Opioid Receptors: Tuning the Selectivity and Functional Profile of the Cyclotetrapeptide c[Phe-d-Pro-Phe-Trp] (CJ-15,208)” (J Med Chem, 2016)
Calls of active or inactive are those of the source. The rule behind the calls is not given here. Non-standard residues stand in square brackets, D forms with d. Residues, ends and D or L forms follow the SMILES beside them.

Assays:
Mu-type opioid receptor [1] = target: T1, Mu-type opioid receptor (Homo sapiens, UniProt P35372); test: Displacement of [3H]DAMGO from human MOR expressed in HEK293 cell membranes incubated for 90 mins by liquid scintillation counting
How it was run: (§1)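 Compound (10^-12 to 10^-4 M) incubated 90 min at 25°C in 100 mM Tris-HCl with 0.3% BSA. Cold ligands define nonspecific binding. Filters presoaked in 0.3% polyethylenimine; liquid scintillation counting. Ki from IC50 by Cheng-Prusoff; triplicate.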

[2] = target: T2, Delta-type opioid receptor (Homo sapiens, UniProt P41143); test: Displacement of [3H]diprenorphine from human DOR expressed in HEK293 cell membranes incubated for 90 mins by liquid scintillation counting
[3] = target: T3, Kappa-type opioid receptor (Homo sapiens, UniProt P41145); test: Displacement of [3H]U69,593 from human KOR expressed in HEK293 cell membranes incubated for 90 mins by liquid scintillation counting; how it was run: as §1
Mu-type opioid receptor [4] = target: T1, Mu-type opioid receptor; assay type: functional, cell-based, HEK293
[5] = target: T2, Delta-type opioid receptor; test: Antagonist activity at human DOR expressed in HEK293 cells assessed as reduction of DPDPE-induced inhibition of forskolin-induced cAMP accumulation by EIA method; assay type: functional, cell-based
How it was run: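 HEK-293 cells stably expressing hDOR, in serum-free medium with 0.5 mM IBMX, exposed 15 min at 37°C to 10 μM forskolin plus 10 μM DPDPE, with or without compound (0.001 nM-100 μM). cAMP by EIA kit. Triplicate determinations; IC50 as mean ± SE of 5-6 independent experiments.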

Mu-type opioid receptor [6] = target: T1, Mu-type opioid receptor; test: Antagonist activity at human MOR expressed in HEK293 cells assessed as reduction of DAMGO-induced inhibition of forskolin-induced cAMP accumulation by EIA method; assay type: functional, cell-based
[7] = target: T3, Kappa-type opioid receptor; test: Antagonist activity at human KOR expressed in HEK293 cells assessed as reduction of U50,488-induced inhibition of forskolin-induced cAMP accumulation by EIA method; assay type: functional, cell-based
[8] = Stability in mouse serum after 3 hrs by RP-HPLC and ESI-MS analysis; assay type: ADME, cell-free
How it was run: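 Compound incubated in mouse serum for 3 h to assess enzymatic stability.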

Mus musculus [9] = test: Antinociceptive activity in mouse model of visceral pain assessed as reduction in AcOH-induced stretching or writhing responses dosed intraperitoneally 5 mins before AcOH challenge; assay type: functional
How it was run: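 Mice given 0.6% w/v AcOH in water ip (0.1 ml/10 g). Compound (0.5-10 mg/kg) or vehicle given ip 5 min earlier. Stretching/writhing counted for 10 min after AcOH. 6-8 mice per group, mean ± SEM; ED50 derived from the dose-response; Dunnett test after ANOVA.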

Mus musculus [10] = test: Antinociceptive activity in mouse model of visceral pain assessed as reduction in AcOH-induced stretching or writhing responses at 10 mg/kg, ip 5 mins before AcOH challenge and co-administered with 30 mg/kg, ip opioid antagonist NLX 15 mins before compound dosing; assay type: functional, organism-based
Mus musculus [11] = test: Antinociceptive activity in mouse model of visceral pain assessed as reduction in AcOH-induced stretching or writhing responses at 10 mg/kg, ip 5 mins before AcOH challenge and co-administered with 10 mg/kg, ip DOR antagonist NTD 30 mins before compound dosing; assay type: functional, organism-based
Mus musculus [12] = test: Antinociceptive activity in mouse model of visceral pain assessed as reduction in AcOH-induced stretching or writhing responses at 10 mg/kg, ip 5 mins before AcOH challenge and co-administered with 10 mg/kg, ip KOR antagonist norBNI 10 mins before compound dosing; assay type: functional, organism-based
Mus musculus [13] = test: Effect on spontaneous locomotor activity in mouse model of visceral pain at 0.5 to 10 mg/kg, ip dosed 5 mins before AcOH challenge measured within 6 hrs; assay type: ADME, organism-based; conditions: in vivo
Mus musculus [14] = test: Effect on circling behavior in mouse model of visceral pain at 0.5 to 10 mg/kg, ip dosed 5 mins before AcOH challenge measured within 6 hrs; assay type: ADME, organism-based; conditions: in vivo
[15] = Toxicity in mouse model of visceral pain assessed as induction of straub tail at 0.5 to 10 mg/kg, ip dosed 5 mins before AcOH challenge measured within 6 hrs; assay type: organism-based; conditions: in vivo
Mus musculus [16] = test: Effect on grooming behavior in mouse model of visceral pain at 0.5 to 10 mg/kg, ip dosed 5 mins before AcOH challenge measured within 6 hrs; assay type: ADME, organism-based; conditions: in vivo
[17] = target: T3, Kappa-type opioid receptor; test: Binding affinity to KOR (unknown origin)
How it was run: (§2)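 Displacement binding on membranes from HEK-293 cells stably expressing cloned human receptors; radioligand [³H]diprenorphine for DOR, [³H]U69,593 for KOR. Compounds tested at 10⁻¹²–10⁻⁴ M, incubated 90 min at 25°C in 100 mM Tris-HCl with 0.3% BSA. Nonspecific binding defined with cold ligand. Filter-bound radioactivity counted by liquid scintillation. Ki from IC50 via Cheng-Prusoff. Run in triplicate.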

Mu-type opioid receptor [18] = target: T1, Mu-type opioid receptor; test: Binding affinity to MOR (unknown origin)
How it was run: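 Test compounds were run at 10⁻¹²-10⁻⁴ M, incubated 90 min at 25°C in 100 mM Tris-HCl with 0.3% BSA. Nonspecific binding was defined with cold ligand. Filter-trapped radioactivity was counted by liquid scintillation, with filters presoaked in 0.3% polyethylenimine. Assays were run in triplicate. Ki was derived from IC50 by Cheng-Prusoff.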

[19] = target: T2, Delta-type opioid receptor; test: Binding affinity to DOR (unknown origin); how it was run: as §2
[20] = Antagonist activity against KOR in rabbit vas deferens smooth muscles assessed as inhibition of asimadoline-induced response; conditions: Oryctolagus cuniculus
Mu-type opioid receptor [21] = target: T1, Mu-type opioid receptor; test: Displacement of [3H]DAMGO from human MOR expressed in HEK293 cell membranes at […] incubated for 90 mins by liquid scintillation counting
Mu-type opioid receptor [22] = target: T1, Mu-type opioid receptor; test: Agonist activity at human MOR expressed in HEK293 cells assessed as inhibition of forskolin-induced cAMP accumulation at 10^-12 to 10^-4 M by EIA method; assay type: functional, cell-based
How it was run: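 Whole HEK-293 cells stably expressing hMOR, in serum-free medium with 0.5 mM IBMX, exposed 15 min at 37°C to 10 μM forskolin with or without compound (0.001 nM-100 μM). cAMP measured by EIA kit. Triplicate determinations; IC50 and Emax (% vehicle) as mean ± SE of 5-6 independent experiments.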

T2 sequence (P41143 whole entry): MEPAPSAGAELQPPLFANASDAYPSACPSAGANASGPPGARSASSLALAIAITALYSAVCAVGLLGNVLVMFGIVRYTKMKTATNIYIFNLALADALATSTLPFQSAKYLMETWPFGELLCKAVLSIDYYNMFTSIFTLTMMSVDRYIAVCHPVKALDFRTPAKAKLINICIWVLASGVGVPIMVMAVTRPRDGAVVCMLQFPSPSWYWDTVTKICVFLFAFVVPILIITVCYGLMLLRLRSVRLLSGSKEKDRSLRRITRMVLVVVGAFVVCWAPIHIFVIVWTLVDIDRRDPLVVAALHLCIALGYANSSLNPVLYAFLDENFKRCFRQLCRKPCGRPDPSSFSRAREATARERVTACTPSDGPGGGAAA
T3 sequence (P41145 whole entry): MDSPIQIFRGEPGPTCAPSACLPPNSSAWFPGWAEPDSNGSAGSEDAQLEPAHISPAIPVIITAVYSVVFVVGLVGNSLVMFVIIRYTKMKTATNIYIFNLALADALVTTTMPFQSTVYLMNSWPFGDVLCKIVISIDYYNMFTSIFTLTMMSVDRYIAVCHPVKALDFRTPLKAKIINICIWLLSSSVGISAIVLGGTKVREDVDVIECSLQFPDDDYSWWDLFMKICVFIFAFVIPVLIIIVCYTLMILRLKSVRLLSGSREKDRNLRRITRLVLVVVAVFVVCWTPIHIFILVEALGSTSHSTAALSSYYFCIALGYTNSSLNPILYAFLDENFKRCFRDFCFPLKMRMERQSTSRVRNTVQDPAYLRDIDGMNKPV
T1 sequence (P35372 whole entry): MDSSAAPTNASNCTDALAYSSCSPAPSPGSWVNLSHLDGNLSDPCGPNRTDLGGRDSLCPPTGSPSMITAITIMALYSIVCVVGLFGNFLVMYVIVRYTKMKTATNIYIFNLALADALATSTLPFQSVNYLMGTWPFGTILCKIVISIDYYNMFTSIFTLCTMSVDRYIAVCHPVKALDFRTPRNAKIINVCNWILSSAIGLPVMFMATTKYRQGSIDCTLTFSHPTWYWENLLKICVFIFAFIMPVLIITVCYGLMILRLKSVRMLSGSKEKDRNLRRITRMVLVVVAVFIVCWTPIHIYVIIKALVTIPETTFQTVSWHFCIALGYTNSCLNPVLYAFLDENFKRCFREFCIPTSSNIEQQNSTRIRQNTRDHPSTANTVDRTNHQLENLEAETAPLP

**Q.** For `O=C1NCCC(=O)N2CCC[C@@H]2C(=O)N[C@@H](Cc2ccccc2)C(=O)N[C@H]1Cc1c[nH]c2ccccc12`, which Ki (Mu-type opioid receptor [1]) is on record?
**A.** The Ki was 4.1 nM.

**Q.** What about the Ki [2] of the same molecule?
**A.** Its Ki is > 100000 nM.

**Q.** And the Ki [3]?
**A.** The Ki was > 100000 nM.

**Q.** What about the IC50 (Mu-type opioid receptor [4]) of the same molecule?
**A.** The IC50 was 6.1 nM.

**Q.** What about the inhibition [5] of the same molecule?
**A.** The inhibition was “inactive”.

**Q.** And the inhibition (Mu-type opioid receptor [6])?
**A.** The inhibition was “inactive”.

**Q.** And the inhibition [7]?
**A.** Its inhibition is “inactive”.

**Q.** And the Stability [8]?
**A.** Its Stability is “Stable”.

**Q.** What about the inhibition (Mus musculus [9]) of the same molecule?
**A.** Its inhibition is “Dose-dependent effect”.

**Q.** What about the ED50 (Mus musculus [9]; ip) of the same molecule?
**A.** The ED50 was 0.64 mg/kg.

**Q.** And the Activity (Mus musculus [10])?
**A.** Its Activity is “inactive”.

**Q.** And the Activity (Mus musculus [11])?
**A.** Its Activity is “Active”.

**Q.** What about the Activity (Mus musculus [12]) of the same molecule?
**A.** The Activity was “Active”.

**Q.** What about the Activity (Mus musculus [13]) of the same molecule?
**A.** Its Activity is “Non-Toxic”.

**Q.** And the Activity (Mus musculus [14])?
**A.** The Activity was “Non-Toxic”.

**Q.** What about the Activity [15] of the same molecule?
**A.** Its Activity is “Non-Toxic”.

**Q.** And the Activity (Mus musculus [16])?
**A.** The Activity was “Non-Toxic”.

**Q.** Which IC50 [17] does the source give for `O=C1N[C@@H](Cc2ccccc2)C(=O)N2CCC[C@@H]2C(=O)N[C@@H](Cc2ccccc2)C(=O)N[C@H]1Cc1c[nH]c2ccccc12` (cyclo(FWF[dP])) here?
**A.** The IC50 was 47 nM.

**Q.** What about the IC50 (Mu-type opioid receptor [18]) of the same molecule?
**A.** The IC50 was 260 nM.

**Q.** And the IC50 [19]?
**A.** Its IC50 is 2600 nM.

**Q.** And the EC50 [20]?
**A.** The EC50 was 1300 nM.

**Q.** And the Ki (Mu-type opioid receptor [1])?
**A.** The Ki was 127 nM.

**Q.** What about the Ki [2] of the same molecule?
**A.** The Ki was > 100000 nM.

**Q.** And the Ki [3]?
**A.** Its Ki is 32 nM.

**Q.** Which Ki (Mu-type opioid receptor [1]) does the source give for `C[C@@H]1NC(=O)[C@H](Cc2c[nH]c3ccccc23)NC(=O)[C@@H](Cc2ccccc2)NC(=O)[C@H]2CCCN2C1=O` here?
**A.** The Ki was > 100000 nM.

**Q.** What about the Ki [2] of the same molecule?
**A.** Its Ki is > 100000 nM.

**Q.** And the Ki [3]?
**A.** Its Ki is > 100000 nM.

**Q.** Which Activity [17] does the source give for `O=C1CNC(=O)[C@H](Cc2ccccc2)NC(=O)[C@@H](Cc2c[nH]c3ccccc23)NC(=O)[C@H]2CCCN2C(=O)[C@H](Cc2ccc(O)cc2)N1` (cyclo(FGY[dP][dW])) here?
**A.** Its Activity is 1 ×10⁻⁸ M.

**Q.** What does the source list for `O=C1NCCCC(=O)N2CCC[C@@H]2C(=O)N[C@@H](Cc2ccccc2)C(=O)N[C@H]1Cc1c[nH]c2ccccc12`?
**A.** Ki [2]: 3.08 nM; Ki [3]: > 100000 nM; inhibition (Mu-type opioid receptor [21]): < 50%; IC50 (Mu-type opioid receptor [4]): 183 nM; Activity (Mu-type opioid receptor [22]): inactive; inhibition [5]: Dose-dependent effect; inhibition (Mu-type opioid receptor [6]): inactive; inhibition [7]: inactive

**Q.** With `Cn1cc(C[C@@H]2NC(=O)[C@H](Cc3ccccc3)NC(=O)[C@H]3CCCN3C(=O)[C@H](Cc3ccccc3)NC2=O)c2ccccc21` as the molecule, how does the Ki [2] read?
**A.** The Ki was > 100000 nM.

**Q.** And the Ki [3]?
**A.** Its Ki is > 100000 nM.

**Q.** What about the inhibition (Mu-type opioid receptor [21]) of the same molecule?
**A.** The inhibition was < 50%.

**Q.** For `Cn1cc(C[C@H]2NC(=O)[C@H](Cc3ccccc3)NC(=O)[C@H]3CCCN3C(=O)[C@H](Cc3ccccc3)NC2=O)c2ccccc21`, which Ki (Mu-type opioid receptor [1]) is on record?
**A.** The Ki was > 100000 nM.

**Q.** And the Ki [2]?
**A.** Its Ki is > 100000 nM.

**Q.** What about the Ki [3] of the same molecule?
**A.** The Ki was > 100000 nM.

**Q.** Which Ki (Mu-type opioid receptor [1]) does the source give for `C[C@H]1NC(=O)[C@H](Cc2c[nH]c3ccccc23)NC(=O)[C@H](Cc2ccccc2)NC(=O)[C@H]2CCCN2C1=O` here?
**A.** The Ki was > 100000 nM.

**Q.** What about the Ki [2] of the same molecule?
**A.** The Ki was > 100000 nM.

**Q.** And the Ki [3]?
**A.** Its Ki is > 100000 nM.
